A selection: hits, their analogues and other compounds. The true share with any hit is near 1.2%.
Lipid droplet: hepatic lipid droplet formation modulation; AML12 mouse hepatocytes, oleate lipid droplets, BODIPY imaging; inhibition, % at 6.5 µM; hit rate 0.4% among 240,000;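 active means lipid droplet intensity inhibited by at least 50%, with more than 500 cells counted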
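Material – AML12 mouse liver cells · Also added – oleate loading, 100 µM · Compound dosing – 6.5 µM single-point dosing · Times – overnight treatment with compound plus oleate · Measured by – fluorescence imaging, 20x objective, two fields per well · Read-out – percent inhibition of filter-corrected integrated lipid droplet intensity per well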
Rce1 inhib: blocks yeast Ras-converting enzyme. yeast membranes, quenched prenylated peptide cleavage fluorescence. hit rate 0.27% among 290,000. Q03530. calls only;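 active means fall in fluorescence gain of 50% or more versus controls, with final raw signal at or below 3038400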;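 further: plate controls were neutral control wells for no effect and wells lacking membranes for full effect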
proCasp3 act: activators of human procaspase-3. hit rate 0.11% among 330,000. AID 463141. P42574. activation, % at 8.5 µM. recombinant procaspase-3 D3A, Ac-DEVD-pNA absorbance 405 nm;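 active means activation above the mean of all tested compounds plus 3 SD, cut at about 21% in these data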;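 further: 0% = DMSO alone and 100% = DMSO wells spiked with extra 5 µM PC-3 D3A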
Target sequence (P42574 whole entry D9A/D28A/D175A): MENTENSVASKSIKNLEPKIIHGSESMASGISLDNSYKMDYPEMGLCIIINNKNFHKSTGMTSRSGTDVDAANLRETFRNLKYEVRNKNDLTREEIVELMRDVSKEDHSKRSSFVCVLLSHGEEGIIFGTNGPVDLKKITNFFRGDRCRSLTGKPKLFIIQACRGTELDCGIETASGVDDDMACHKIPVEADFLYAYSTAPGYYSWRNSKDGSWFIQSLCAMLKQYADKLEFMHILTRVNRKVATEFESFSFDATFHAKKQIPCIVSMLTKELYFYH
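Test system: Procaspase-3 D3A mutant; medium: Zinc-free HEPES/NaCl buffer with 0.01% Triton X-100 at pH 7.4; reagent: DEVD-pNA substrate; doses: one concentration, 8.5 µM nominal, 0.8% DMSO; times: 1 h preincubation plus 2 h reaction at 25 °C; signal: Epi-absorbance at 405 nm of released p-nitroaniline, 0 and 120 min; replicates: singlicate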
proCasp7 act: counter-screen for procaspase-3 activators: activators of human procaspase-7; hit rate 0.093% among 330,000; activation, % at 8.5 µM; recombinant procaspase-7, Ac-DEVD-pNA absorbance 405 nm; D23A/D198A/D206A triple mutant, cannot self-cleave; scale: DMSO 0, 5 µM enzyme 100; AID 463210;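 active means percent activation above the screen-wide mean plus 3 SD, cut at about 25% in these data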
Target sequence (P55210 whole entry D23A/D198A/D206A): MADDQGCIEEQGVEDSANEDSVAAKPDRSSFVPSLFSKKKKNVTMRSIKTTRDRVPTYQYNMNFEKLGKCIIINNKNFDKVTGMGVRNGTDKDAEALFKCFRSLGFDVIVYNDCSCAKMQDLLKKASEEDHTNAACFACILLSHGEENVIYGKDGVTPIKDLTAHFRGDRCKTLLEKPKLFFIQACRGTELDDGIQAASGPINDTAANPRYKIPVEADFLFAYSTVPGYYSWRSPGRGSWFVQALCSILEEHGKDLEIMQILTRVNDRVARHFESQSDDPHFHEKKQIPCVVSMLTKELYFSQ
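Assay system: Uncleavable procaspase-7 mutant enzyme | Input: 2 µM procaspase-7 mutant as dispensed | Timing: 1 h compound preincubation, 2 h substrate cleavage, 25 °C | Repeats: One well per compound | Control set: DMSO wells as 0%, DMSO with 5 µM added PC-7 as 100% | Technique: Epi-absorbance of released pNA at 405 nm, two timepoints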
pCIP destab: lowers stability of the mouse p/CIP coactivator protein; Q05BA5; F442A p/CIP-EGFP cells, EGFP fluorescence, 16 h; decrease of EGFP signal, % at 10 µM; hit rate 0.01% among 290,000; AID 1984;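 active means EGFP signal decrease of at least 30% at 10 µM or well 3 SD below plate mean, unless failing retest; inactive means the rest, including hits failing retest or dose response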
FXN GAA850 act: increases GAA850 frataxin promoter reporter activity | HEK293 lucGAA850 FXN promoter luciferase reporter, 24 h; percent of 10 µM SAHA response | activation, % at 6 µM | hit rate 0.56% among 360,000;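 active means activation above the average of all compounds screened plus 3 SD, cutoff fixed separately per campaign, cut at about 7.5% in these data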;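 further: 0% = DMSO wells and 100% = 10 µM SAHA wells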
Hep lipid conf: confirmation of inhibitors of hepatic lipid droplet formation. shares compounds with Lipid droplet. AML12 mouse hepatocytes, BODIPY lipid droplet imaging; droplets induced with 100 µM oleic acid. inhibition, % at 5.2 µM. hit rate 65% among 870;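 active means inhibition of lipid droplet metric at least 50%, with more than 300 cells in each of four replicates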;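 further: plate controls were DMSO with oleic acid for no effect and 5 µM Triacsin-C for full effect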
AML12 cytotox: AML12 hepatocyte cytotoxicity (counter-screen) | z-score at 5 µM | AML12 mouse hepatocytes, DAPI nuclear morphology cytotoxicity imaging; hits give high values; cells fed 100 µM oleate overnight | AID 463200 | hit rate 3% among 870 | shares compounds with Lipid droplet; in the data active means z-score above about 6.3;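 further: compound exposure lasted overnight at 37 °C before fixation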
AML12 tox ATP: confirmation of cytotoxicity in AML12 mouse hepatocytes; shares compounds with Lipid droplet; AML12 mouse hepatocyte viability, ATP luminescence; cells loaded with 100 µM oleic acid; cytotoxicity, % at 50 µM; 530 tested, under 10 active;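 active means cytotoxicity above 50% in each of four replicates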;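 further: compound exposure lasted overnight at 37 °C before the ATP read; 0% = DMSO-treated cells and 100% = wells with no cells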
Starred values were filed as active, the others as inactive; i = inactive; nt = no result given.

SMILES | Lipid droplet | Rce1 inhib | proCasp3 act | proCasp7 act | pCIP destab | FXN GAA850 act | Hep lipid conf | AML12 cytotox | AML12 tox ATP
CCOc1ccc(C(=O)NCC(=O)NC(C)CCc2ccccc2)cc1OCC (centres undefined) | 75* | i | nt | nt | -18 | 1 | 106* | 1.1 | 16
CCOC(=O)N1CCN(C(=O)CSCC(=O)Nc2nc(-c3ccc(-c4ccccc4)cc3)cs2)CC1 | 82* | i | 8 | 7 | -11 | -8 | 76* | 0.13 | 42
CC(=O)N(Cc1ccccc1)C1CC(=O)N(Cc2ccccc2)C1=O (centres undefined) | nt | nt | nt | nt | nt | -1 | nt | nt | nt
COc1ccc(C2(c3ccc(OC)cc3)NC(=O)N(CC(=O)Nc3ccc(OC)c(OC)c3)C2=O)cc1 | 52* | i | -2 | -3 | 2 | 0 | 74* | -1.3 | 18
CCCCOC(=O)Nc1ccc(N2CCOCC2)cc1 | 0 | nt | -5 | 8 | -4 | 2 | nt | nt | nt
O=C(NCC1(c2ccccc2)CCOCC1)c1ccc(Br)o1 | nt | i | -4 | -2 | -4 | 1 | nt | nt | nt
CCN(CC)S(=O)(=O)c1ccc(C)c(C)c1 | -1 | i | 4 | 1 | -6 | 2 | nt | nt | nt
CC(CCc1ccccc1)NC(=O)C(C)OC(=O)c1ccco1 (centres undefined) | nt | i | 7 | 8 | nt | 1 | nt | nt | nt
C=Cc1ccc(Cn2c(C)c(C(=O)NCc3ccccc3C(F)(F)F)sc2=O)cc1 | nt | nt | nt | nt | nt | -2 | nt | nt | nt
Cc1cccc(C(=O)NCCc2ccccc2)c1 | nt | i | 9 | 7 | -19 | 2 | nt | nt | nt
COc1ccc(C(=O)OC(C)C(=O)NC(C)CCc2ccccc2)cc1OC (centres undefined) | 103* | i | -4 | 14 | 1 | 1 | 107* | -0.018 | 14
CCOc1ccc(CCNC(=O)CCS(=O)(=O)c2ccc(Br)cc2)cc1OCC | 54* | i | 1 | -6 | 8 | 0 | 92* | 0.049 | 12
FC(F)Oc1ccc(-c2csc(NNC3=NCCCCC3)n2)cc1 | 95* | i | -26 | -17 | -15 | 1 | 115* | 0.88 | 25
CCOc1ccc(C(=O)CCC(=O)NCC(=O)OCc2ccccc2)cc1OCC | 93* | i | -3 | 0 | 2 | 2 | 73* | -0.48 | 9
COc1ccccc1NS(=O)(=O)c1cc(NC(=O)c2cc3ccccc3oc2=O)ccc1C | 58* | i | 1 | 7 | -3 | -1 | 52 | -0.64 | nt
CCNC(=S)N1CCc2cc(OC)c(OC)cc2C1COc1ccc(F)cc1 (centres undefined) | 60* | i | 4 | -6 | -5 | 0 | 97* | -0.0057 | 3
CN(C(=O)CSc1cc(C(=O)c2nccn2C)c2ccccc2n1)c1ccccc1 | 81* | i | -1 | 15 | -1 | -1 | -16 | -0.019 | nt
COC(=O)c1cn(NC(=O)c2ccc([N+](=O)[O-])cc2Cl)c(=O)c2ccccc12 | 50* | i | 6 | 2 | 8 | -2 | 25 | 0.56 | nt
COc1ccc(C(=O)Nc2sc3c(c2C(=O)NCc2ccco2)CCCC3)cc1OC | 69* | i | -22 | -17 | 5 | 1 | 105* | -0.42 | 7
CCOC(=O)N1CCN(S(=O)(=O)c2c(C(=O)N3CCCCC3)c(C)n(C)c2C)CC1 | 3 | i | 1 | 7 | -4 | 1 | nt | nt | nt
CCn1c(=O)c2cc(C(=O)NCCC(C)C)sc2c2ccccc21 | 54* | i | 6 | 10 | 6 | 2 | 92* | -0.4 | -2
COc1cc2ccccc2cc1C(=O)Nc1ccccc1N1CCCC1 | nt | i | 4 | 2 | nt | -1 | nt | nt | nt
O=C(O/N=C\c1ccc(N2CCCCC2)c([N+](=O)[O-])c1)c1cccc(Cl)c1 | nt | i | 0 | 10 | -8 | -2 | nt | nt | nt
Oc1c(N=Nc2ccc(F)cc2)ccc2ccccc12 | 71* | i | -6 | 1 | -12 | 3 | 96* | 1 | 64*
Cc1nnsc1C(=O)NC1CCCc2c1cnn2-c1ccc(C(C)(C)C)cc1 (centres undefined) | -13 | i | 8 | -1 | -16 | -6 | nt | nt | nt
SMILES | Lipid droplet | Rce1 inhib | proCasp3 act | proCasp7 act | pCIP destab | FXN GAA850 act | Hep lipid conf | AML12 cytotox | AML12 tox ATP
O=C(CN1CCN(C(=O)N2CCOCC2)CC1)Nc1cc(Cl)ccc1Cl | 6 | i | 6 | 1 | -20 | 0 | nt | nt | nt
COc1ccc(C(C(=O)NC(C)(C)C)N(Cc2cccs2)C(=O)CCC(=O)Nc2cc(C)on2)cc1 (centres undefined) | 107* | nt | -13 | 3 | -15 | -2 | 88* | -0.52 | 7
CCC(C)(C)NC(=O)C(c1sccc1C)N(Cc1ccco1)C(=O)c1csnn1 (centres undefined) | 58* | i | -2 | 1 | 1 | 4 | 70* | -0.47 | 12
CCCNC(=O)C1(C)CCCN(Cc2cccc(C#N)c2)C1 (centres undefined) | nt | nt | nt | nt | nt | -4 | nt | nt | nt
Cc1ccccc1C(=O)NC1CCN(Cc2nnnn2C2CCCC2)CC1 | 63* | i | 0 | 1 | -31 | 3 | 31 | -0.19 | nt
COC(=O)CN1C(=O)CSc2ccc(S(=O)(=O)N3CCC(C)CC3)cc21 | nt | nt | nt | nt | nt | 0 | nt | nt | nt
CCOc1ccc(CCNC(=O)CCS(=O)(=O)c2ccc(C)cc2)cc1OCC | 102* | i | -5 | 3 | 0 | 0 | 95* | -0.82 | 8
CCc1ccc(NC(=O)CNC(=O)[C@@H]2Cc3ccccc3CN2C(=O)OC(C)(C)C)cc1 | 54* | i | 3 | -2 | 25 | 0 | 76* | -0.28 | 2
O=C(Nc1ccccc1)c1ccc(NCC2CCCO2)c(S(=O)(=O)N2CCOCC2)c1 (centres undefined) | 51* | i | 10 | 10 | -20 | -2 | 21 | 0.057 | nt
S=C(NCCCCN(Cc1ccc(Cl)cc1)c1ccc(Br)cn1)NCCCc1cnc[nH]1 | nt | nt | nt | nt | nt | 0 | nt | nt | nt
CCOc1ccc(C2=Nc3ccc(Br)cc3C(c3ccc(N4CCOCC4)cc3)=NN2)cc1 | 62* | i | -9 | -4 | -2 | 3 | 23 | -0.046 | nt
Cc1ccc(-c2cc(C(=O)NC3=NCCS3)c3cc(Br)ccc3n2)o1 | 107* | i | -9 | -14 | -6 | nt | 4 | -0.45 | nt
COc1ccc(C(=O)OCC(=O)NC(C)CCc2ccccc2)c(OC)c1 (centres undefined) | 75* | i | -5 | -10 | -7 | 1 | 67 | 0.65 | 7

Compound activity: PubChem BioAssay, several laboratories
